# Experimental data as given in ChEMBL document CHEMBL4368943 (J Med Chem, 2019).
# Calls of active or inactive are those of the source. The calls are words filed in the database; no cut-off is given here.
# Columns and labels:
# [1] = target: T1, von Hippel-Lindau disease tumor suppressor/Estrogen receptor/Cullin-2 (Homo sapiens, UniProt P03372+P40337+Q13617); experiment: Protac activity against VHL/cullin2/ERalpha in human MCF7 cells assessed as ERalpha degradation by measuring ER protein/GADPH ratio at 1 nM after 4 hrs by Western blot analysis relative to control; format: cell-based
# How it was run: (§1)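 MCF-7 cells (DMEM, 10% FBS, passages 3−8) exposed 4 h. Lysed in RIPA with protease inhibitors; equal protein on 10% SDS-PAGE, PVDF, anti-ERα blot. Membranes stripped and reprobed for GAPDH. ERα/GAPDH ratio normalized to DMSO = 100; DC50 from densitometry of the dose series.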
# Target sequence in this assay (P03372 whole entry, looked up): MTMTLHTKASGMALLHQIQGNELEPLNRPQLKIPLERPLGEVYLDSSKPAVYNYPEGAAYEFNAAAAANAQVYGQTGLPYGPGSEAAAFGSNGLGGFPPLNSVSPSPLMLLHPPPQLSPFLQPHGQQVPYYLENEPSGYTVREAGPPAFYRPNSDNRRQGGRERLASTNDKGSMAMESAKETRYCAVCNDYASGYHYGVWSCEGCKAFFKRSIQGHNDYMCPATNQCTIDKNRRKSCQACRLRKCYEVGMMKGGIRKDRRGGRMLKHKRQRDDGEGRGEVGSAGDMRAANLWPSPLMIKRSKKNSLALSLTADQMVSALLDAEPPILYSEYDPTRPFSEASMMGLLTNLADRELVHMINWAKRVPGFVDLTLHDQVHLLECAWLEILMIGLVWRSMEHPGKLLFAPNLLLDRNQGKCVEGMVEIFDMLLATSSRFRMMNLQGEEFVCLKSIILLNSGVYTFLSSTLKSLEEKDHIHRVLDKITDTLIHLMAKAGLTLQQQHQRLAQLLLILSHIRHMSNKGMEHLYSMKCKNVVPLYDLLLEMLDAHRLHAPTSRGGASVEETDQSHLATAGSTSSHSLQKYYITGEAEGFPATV
# Target sequence in this assay (P40337 whole entry, looked up): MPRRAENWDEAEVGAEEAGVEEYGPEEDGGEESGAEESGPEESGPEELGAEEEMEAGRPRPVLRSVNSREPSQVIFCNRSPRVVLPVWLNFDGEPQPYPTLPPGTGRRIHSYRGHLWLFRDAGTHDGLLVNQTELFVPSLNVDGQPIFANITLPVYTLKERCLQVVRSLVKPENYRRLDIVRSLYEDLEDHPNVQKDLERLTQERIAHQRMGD
# Target sequence in this assay (Q13617 whole entry, looked up): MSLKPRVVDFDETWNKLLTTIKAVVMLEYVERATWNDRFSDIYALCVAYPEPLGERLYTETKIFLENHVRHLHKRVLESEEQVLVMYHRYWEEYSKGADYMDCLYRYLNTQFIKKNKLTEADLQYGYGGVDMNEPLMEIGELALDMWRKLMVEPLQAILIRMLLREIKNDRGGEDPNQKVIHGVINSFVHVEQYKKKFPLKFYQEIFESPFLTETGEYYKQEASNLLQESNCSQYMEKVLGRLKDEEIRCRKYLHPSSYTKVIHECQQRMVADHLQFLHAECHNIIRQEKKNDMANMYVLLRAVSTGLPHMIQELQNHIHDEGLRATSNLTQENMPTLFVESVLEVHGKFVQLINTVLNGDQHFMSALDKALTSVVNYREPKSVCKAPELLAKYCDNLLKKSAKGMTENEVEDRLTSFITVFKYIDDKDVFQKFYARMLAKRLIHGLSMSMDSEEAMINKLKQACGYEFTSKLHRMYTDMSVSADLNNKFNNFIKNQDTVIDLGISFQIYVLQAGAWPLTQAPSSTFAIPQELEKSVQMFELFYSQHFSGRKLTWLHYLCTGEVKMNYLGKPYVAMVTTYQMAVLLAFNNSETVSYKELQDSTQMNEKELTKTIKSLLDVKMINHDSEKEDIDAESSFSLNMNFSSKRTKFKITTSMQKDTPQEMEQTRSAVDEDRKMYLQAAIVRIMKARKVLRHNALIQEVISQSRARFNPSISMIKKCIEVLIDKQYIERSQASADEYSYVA
# [2] = target: T1, von Hippel-Lindau disease tumor suppressor/Estrogen receptor/Cullin-2; experiment: Protac activity against VHL/cullin2/ERalpha in human MCF7 cells assessed as ERalpha degradation by measuring ER protein/GADPH ratio at 10 nM after 4 hrs by Western blot analysis relative to control; format: cell-based; how it was run: as §1
# Target sequence in this assay (P03372 whole entry, looked up): as the sequence (P03372 whole entry, looked up) above
# Target sequence in this assay (P40337 whole entry, looked up): as the sequence (P40337 whole entry, looked up) above
# Target sequence in this assay (Q13617 whole entry, looked up): as the sequence (Q13617 whole entry, looked up) above
# [3] = target: T1, von Hippel-Lindau disease tumor suppressor/Estrogen receptor/Cullin-2; experiment: Protac activity against VHL/cullin2/ERalpha in human MCF7 cells assessed as ERalpha degradation by measuring ER protein/GADPH ratio at 100 nM after 4 hrs by Western blot analysis relative to control; format: cell-based; how it was run: as §1
# Target sequence in this assay (P03372 whole entry, looked up): as the sequence (P03372 whole entry, looked up) above
# Target sequence in this assay (P40337 whole entry, looked up): as the sequence (P40337 whole entry, looked up) above
# Target sequence in this assay (Q13617 whole entry, looked up): as the sequence (Q13617 whole entry, looked up) above
# [4] = target: T1, von Hippel-Lindau disease tumor suppressor/Estrogen receptor/Cullin-2; experiment: Protac activity against VHL/cullin2/ERalpha in human MCF7 cells assessed as ERalpha degradation by measuring ER protein/GADPH ratio at 1000 nM after 4 hrs by Western blot analysis relative to control; format: cell-based; how it was run: as §1
# Target sequence in this assay (P03372 whole entry, looked up): as the sequence (P03372 whole entry, looked up) above
# Target sequence in this assay (P40337 whole entry, looked up): as the sequence (P40337 whole entry, looked up) above
# Target sequence in this assay (Q13617 whole entry, looked up): as the sequence (Q13617 whole entry, looked up) above
# [5] = target: T1, von Hippel-Lindau disease tumor suppressor/Estrogen receptor/Cullin-2; experiment: Protac activity against VHL/cullin2/ERalpha in human MCF7 cells assessed as ERalpha degradation after 4 hrs by Western blot analysis; format: cell-based; how it was run: as §1
# Target sequence in this assay (P03372 whole entry): as the sequence (P03372 whole entry, looked up) above
# Target sequence in this assay (P40337 whole entry): as the sequence (P40337 whole entry, looked up) above
# Target sequence in this assay (Q13617 whole entry): as the sequence (Q13617 whole entry, looked up) above
# [6] = target: T1, von Hippel-Lindau disease tumor suppressor/Estrogen receptor/Cullin-2; experiment: Protac activity against VHL/cullin2/ERalpha in human MCF7 cells assessed as ERalpha degradation by measuring ER protein/GAPDH ratio at 0.03 nM after 4 hrs by Western blot analysis relative to control; format: cell-based; how it was run: as §1
# Target sequence in this assay (P03372 whole entry, looked up): as the sequence (P03372 whole entry, looked up) above
# Target sequence in this assay (P40337 whole entry, looked up): as the sequence (P40337 whole entry, looked up) above
# Target sequence in this assay (Q13617 whole entry, looked up): as the sequence (Q13617 whole entry, looked up) above
# [7] = target: T1, von Hippel-Lindau disease tumor suppressor/Estrogen receptor/Cullin-2; experiment: Protac activity against VHL/cullin2/ERalpha in human MCF7 cells assessed as ERalpha degradation by measuring ER protein/GAPDH ratio at 0.3 nM after 4 hrs by Western blot analysis relative to control; format: cell-based; how it was run: as §1
# Target sequence in this assay (P03372 whole entry, looked up): as the sequence (P03372 whole entry, looked up) above
# Target sequence in this assay (P40337 whole entry, looked up): as the sequence (P40337 whole entry, looked up) above
# Target sequence in this assay (Q13617 whole entry, looked up): as the sequence (Q13617 whole entry, looked up) above
# [8] = target: T1, von Hippel-Lindau disease tumor suppressor/Estrogen receptor/Cullin-2; experiment: Protac activity against VHL/cullin2/ERalpha in human MCF7 cells assessed as ERalpha degradation by measuring ER protein/GAPDH ratio at 0.6 nM after 4 hrs by Western blot analysis relative to control; format: cell-based; how it was run: as §1
# [9] = target: T1, von Hippel-Lindau disease tumor suppressor/Estrogen receptor/Cullin-2; experiment: Protac activity against VHL/cullin2/ERalpha in human MCF7 cells assessed as ERalpha degradation by measuring ER protein/GAPDH ratio at 5 nM after 4 hrs by Western blot analysis relative to control; format: cell-based; how it was run: as §1
# [10] = target: T1, von Hippel-Lindau disease tumor suppressor/Estrogen receptor/Cullin-2; experiment: Protac activity against VHL/cullin2/ERalpha in human MCF7 cells assessed as ERalpha degradation by measuring ER protein/GAPDH ratio at 30 nM after 4 hrs by Western blot analysis relative to control; format: cell-based; how it was run: as §1
# [11] = target: T1, von Hippel-Lindau disease tumor suppressor/Estrogen receptor/Cullin-2; experiment: Protac activity against VHL/cullin2/ERalpha in human MCF7 cells assessed as ERalpha degradation by measuring ER protein/GAPDH ratio at 300 nM after 4 hrs by Western blot analysis relative to control; format: cell-based; how it was run: as §1
# [12] = target: T1, von Hippel-Lindau disease tumor suppressor/Estrogen receptor/Cullin-2; experiment: Protac activity against VHL/cullin2/ERalpha in human T47D cells assessed as ERalpha degradation by measuring ER protein/GAPDH ratio at 0.03 nM after 4 hrs by Western blot analysis relative to control; format: cell-based
# How it was run: (§2)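 T47D cells (DMEM, 10% FBS, passages 3−8) exposed 4 h over a dose series. RIPA lysates, equal protein, 10% SDS-PAGE, anti-ERα Western blot. ERα band density normalized to GAPDH; DC50 derived from the quantified dose–response.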
# [13] = target: T1, von Hippel-Lindau disease tumor suppressor/Estrogen receptor/Cullin-2; experiment: Protac activity against VHL/cullin2/ERalpha in human T47D cells assessed as ERalpha degradation by measuring ER protein/GAPDH ratio at 0.1 nM after 4 hrs by Western blot analysis relative to control; format: cell-based; how it was run: as §2
# [14] = target: T1, von Hippel-Lindau disease tumor suppressor/Estrogen receptor/Cullin-2; experiment: Protac activity against VHL/cullin2/ERalpha in human T47D cells assessed as ERalpha degradation by measuring ER protein/GAPDH ratio at 0.3 nM after 4 hrs by Western blot analysis relative to control; format: cell-based; how it was run: as §2
# [15] = target: T1, von Hippel-Lindau disease tumor suppressor/Estrogen receptor/Cullin-2; experiment: Protac activity against VHL/cullin2/ERalpha in human T47D cells assessed as ERalpha degradation by measuring ER protein/GAPDH ratio at 0.6 nM after 4 hrs by Western blot analysis relative to control; format: cell-based; how it was run: as §2
# [16] = target: T1, von Hippel-Lindau disease tumor suppressor/Estrogen receptor/Cullin-2; experiment: Protac activity against VHL/cullin2/ERalpha in human T47D cells assessed as ERalpha degradation by measuring ER protein/GAPDH ratio at 1 nM after 4 hrs by Western blot analysis relative to control; format: cell-based; how it was run: as §2
# [17] = target: T1, von Hippel-Lindau disease tumor suppressor/Estrogen receptor/Cullin-2; experiment: Protac activity against VHL/cullin2/ERalpha in human T47D cells assessed as ERalpha degradation by measuring ER protein/GAPDH ratio at 5 nM after 4 hrs by Western blot analysis relative to control; format: cell-based; how it was run: as §2
# [18] = target: T1, von Hippel-Lindau disease tumor suppressor/Estrogen receptor/Cullin-2; experiment: Protac activity against VHL/cullin2/ERalpha in human T47D cells assessed as ERalpha degradation by measuring ER protein/GAPDH ratio at 10 nM after 4 hrs by Western blot analysis relative to control; format: cell-based; how it was run: as §2
# [19] = target: T1, von Hippel-Lindau disease tumor suppressor/Estrogen receptor/Cullin-2; experiment: Protac activity against VHL/cullin2/ERalpha in human T47D cells assessed as ERalpha degradation by measuring ER protein/GAPDH ratio at 30 nM after 4 hrs by Western blot analysis relative to control; format: cell-based; how it was run: as §2
# [20] = target: T1, von Hippel-Lindau disease tumor suppressor/Estrogen receptor/Cullin-2; experiment: Protac activity against VHL/cullin2/ERalpha in human T47D cells assessed as ERalpha degradation by measuring ER protein/GAPDH ratio at 100 nM after 4 hrs by Western blot analysis relative to control; format: cell-based; how it was run: as §2
# [21] = target: T1, von Hippel-Lindau disease tumor suppressor/Estrogen receptor/Cullin-2; experiment: Protac activity against VHL/cullin2/ERalpha in human T47D cells assessed as ERalpha degradation by measuring ER protein/GAPDH ratio at 300 nM after 4 hrs by Western blot analysis relative to control; format: cell-based; how it was run: as §2
# [22] = target: T1, von Hippel-Lindau disease tumor suppressor/Estrogen receptor/Cullin-2; experiment: Protac activity against VHL/cullin2/ERalpha in human T47D cells assessed as ERalpha degradation by measuring ER protein/GAPDH ratio at 1000 nM after 4 hrs by Western blot analysis relative to control; format: cell-based; how it was run: as §2
# [23] = target: T1, von Hippel-Lindau disease tumor suppressor/Estrogen receptor/Cullin-2; experiment: Protac activity against VHL/cullin2/ERalpha in human T47D cells assessed as ERalpha degradation after 4 hrs by Western blot analysis; format: cell-based; how it was run: as §2
# Target sequence in this assay (P03372 whole entry): as the sequence (P03372 whole entry, looked up) above
# Target sequence in this assay (P40337 whole entry): as the sequence (P40337 whole entry, looked up) above
# Target sequence in this assay (Q13617 whole entry): as the sequence (Q13617 whole entry, looked up) above
# [24] = target: T1, von Hippel-Lindau disease tumor suppressor/Estrogen receptor/Cullin-2; experiment: Protac activity against VHL/cullin2/ERalpha in human MCF7 cells assessed as ERalpha degradation by measuring reduction in ER protein level at 30 nM after 1 hr by Western blot analysis relative to control; format: cell-based; design: scale not given: the % may be the effect or the level left
# How it was run: (§3)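 Time course: cells given 30 nM degrader and harvested at time points from 1 h up to 24 h. ERα assessed by Western blot against a GAPDH loading control, with levels taken relative to DMSO.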
# [25] = target: T1, von Hippel-Lindau disease tumor suppressor/Estrogen receptor/Cullin-2; experiment: Protac activity against VHL/cullin2/ERalpha in human MCF7 cells assessed as ERalpha degradation by measuring reduction in ER protein level at 30 nM after 3 hrs by Western blot analysis relative to control; format: cell-based; design: scale not given: the % may be the effect or the level left; how it was run: as §3
# [26] = target: T1, von Hippel-Lindau disease tumor suppressor/Estrogen receptor/Cullin-2; experiment: Protac activity against VHL/cullin2/ERalpha in human T47D cells assessed as ERalpha degradation by measuring reduction in ER protein level at 30 nM after 1 to 3 hrs by Western blot analysis relative to control; format: cell-based; how it was run: as §3
# [27] = target: T1, von Hippel-Lindau disease tumor suppressor/Estrogen receptor/Cullin-2; experiment: Protac activity against VHL/cullin2/ERalpha in human MCF7 cells assessed as ERalpha degradation by measuring reduction in ER protein level pre-treated with raloxifene for 2 hrs followed by compound exposure at 30 nM for 4 hrs by Western blot analysis; format: cell-based
# MCF7 [28] = experiment: Inhibition of cell growth in human MCF7 cells after 4 days by wst-8-based colorimetric analysis; format: functional; details: MCF7, 96 h
# How it was run: (§4)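 Cells seeded at 1500/well overnight, then exposed to graded compound doses for 4 days. Growth read by colorimetric WST-8 assay. GI50 from fitted curves. MCF-7 cells were kept in DMEM, 10% FBS, passages 3−8; human mammary epithelial cells were run the same way.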
# MCF7 [29] = experiment: Inhibition of cell growth in human MCF7 cells after 4 days by wst-8-based colorimetric analysis relative to control; format: functional; how it was run: as §4
# MDA-MB-231 = experiment: Inhibition of cell growth in human MDA-MB-231 cells at 10^-13 to 10^-5 M after 4 days by wst-8-based colorimetric analysis; format: functional
# [30] = Inhibition of cell growth in primary human mammary epithelial cells at 10^-13 to 10^-6 M after 4 days by wst-8-based colorimetric analysis; details: 96 h; how it was run: as §4
# MCF7 [31] = experiment: Antiproliferative activity against human MCF7 cells at 10 to 300 nM after 5 days by crystal violet staining based assay; format: functional, cell-based
# How it was run: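 MCF-7 cells in DMEM with 10% FBS and penicillin/streptomycin, passages 3−8, exposed to compounds at 10, 100 and 300 nM for 5 days, then fixed and stained with crystal violet.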
# [32] = target: T1, von Hippel-Lindau disease tumor suppressor/Estrogen receptor/Cullin-2; experiment: Protac activity against VHL/cullin2/ERalpha in human MCF7 cells assessed as ERalpha degradation by measuring ER protein/GAPDH ratio at 0.1 nM after 4 hrs by Western blot analysis relative to control; format: cell-based; how it was run: as §1
# [33] = target: T1, von Hippel-Lindau disease tumor suppressor/Estrogen receptor/Cullin-2; experiment: Protac activity against VHL/cullin2/ERalpha in human MCF7 cells assessed as ERalpha degradation by measuring reduction in ER protein level pre-treated with carfilzomib for 2 hrs followed by compound exposure at 30 nM for 4 hrs by Western blot analysis; format: cell-based
# [34] = target: T1, von Hippel-Lindau disease tumor suppressor/Estrogen receptor/Cullin-2; experiment: Protac activity against VHL/cullin2/ERalpha in human T47D cells assessed as ERalpha degradation by measuring reduction in ER protein level at 30 nM after 1 to 24 hrs hrs by Western blot analysis relative to control; format: cell-based; how it was run: as §3
compound,measurement,setting,value
CCN(CCCCCOCC(=O)N[C@H](C(=O)N1C[C@H](O)C[C@H]1C(=O)N[C@@H](C)c1ccc(-c2scnc2C)cc1)C(C)(C)C)CCOc1ccc(C(=O)c2c(-c3ccc(O)cc3)sc3cc(O)ccc23)cc1,Ratio,[1],8
same,Ratio,[2],0.3
same,Ratio,[3],0.3
same,Ratio,[4],13
same,DC50,[5],170 pM
same,Ratio,[6],84
same,Ratio,[7],28
same,Ratio,[8],12
same,Ratio,[9],0.3
same,Ratio,[10],0.3
same,Ratio,[11],0.3
same,Ratio,[12],84
same,Ratio,[13],73
same,Ratio,[14],62
same,Ratio,[15],58
same,Ratio,[16],33
same,Ratio,[17],4
same,Ratio,[18],3
same,Ratio,[19],2
same,Ratio,[20],4
same,Ratio,[21],6
same,Ratio,[22],25
same,DC50,[23],430 pM
same,Activity,[24],> 80%
same,Activity,[25],100%
same,Activity,[26],Active
same,Activity,[27],inactive
same,GI50,MCF7 [28],770 pM
same,Imax,MCF7 [29],57.5%
same,growth inhibition (GI),MDA-MB-231,inactive
same,Activity,[30],Non-Toxic
same,Activity,MCF7 [31],Active
same,Ratio,[32],76
same,Activity,[33],inactive
same,Activity,[34],Active
